Paper PMC3437246 (Biochemistry, 2012)
Like-named read-outs stand apart in the source and are kept apart here.

Tests used:
RB69pol Y567A mutant = RB69pol Y567A mutant (Escherichia phage RB69, UniProt Q38087, D222A/D327A/Y567A); assay type: biochemical, bacteriophage RB69; conditions: for Kpol/Kd,app / kpol: Y567A mutant, template tC°; for kpol: 23°C, 10 mM Mg2+
Procedure, shortened: (§1)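 Single-turnover rapid quench was run at 23°C in 66 mM Tris-HCl pH 7.4 using exonuclease-deficient RB69pol. Enzyme plus 5'-32P primer/tC° template was mixed with Mg2+ and varying dNTP for 5 ms to 1 min (final 1 μM enzyme, 90 nM P/T, 10 mM Mg2+). Reactions were EDTA-quenched and resolved on 8 M urea PAGE. kobs came from single-exponential fits, then kpol and Kd,app from a hyperbolic fit; efficiency is kpol/Kd,app.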

wt RB69pol = wt RB69pol (Escherichia phage RB69, UniProt Q38087, D222A/D327A); assay type: biochemical, bacteriophage RB69; conditions: template tC°; for kpol: 23°C, 10 mM Mg2+
Chain of wt RB69pol (Q38087 whole entry D222A/D327A): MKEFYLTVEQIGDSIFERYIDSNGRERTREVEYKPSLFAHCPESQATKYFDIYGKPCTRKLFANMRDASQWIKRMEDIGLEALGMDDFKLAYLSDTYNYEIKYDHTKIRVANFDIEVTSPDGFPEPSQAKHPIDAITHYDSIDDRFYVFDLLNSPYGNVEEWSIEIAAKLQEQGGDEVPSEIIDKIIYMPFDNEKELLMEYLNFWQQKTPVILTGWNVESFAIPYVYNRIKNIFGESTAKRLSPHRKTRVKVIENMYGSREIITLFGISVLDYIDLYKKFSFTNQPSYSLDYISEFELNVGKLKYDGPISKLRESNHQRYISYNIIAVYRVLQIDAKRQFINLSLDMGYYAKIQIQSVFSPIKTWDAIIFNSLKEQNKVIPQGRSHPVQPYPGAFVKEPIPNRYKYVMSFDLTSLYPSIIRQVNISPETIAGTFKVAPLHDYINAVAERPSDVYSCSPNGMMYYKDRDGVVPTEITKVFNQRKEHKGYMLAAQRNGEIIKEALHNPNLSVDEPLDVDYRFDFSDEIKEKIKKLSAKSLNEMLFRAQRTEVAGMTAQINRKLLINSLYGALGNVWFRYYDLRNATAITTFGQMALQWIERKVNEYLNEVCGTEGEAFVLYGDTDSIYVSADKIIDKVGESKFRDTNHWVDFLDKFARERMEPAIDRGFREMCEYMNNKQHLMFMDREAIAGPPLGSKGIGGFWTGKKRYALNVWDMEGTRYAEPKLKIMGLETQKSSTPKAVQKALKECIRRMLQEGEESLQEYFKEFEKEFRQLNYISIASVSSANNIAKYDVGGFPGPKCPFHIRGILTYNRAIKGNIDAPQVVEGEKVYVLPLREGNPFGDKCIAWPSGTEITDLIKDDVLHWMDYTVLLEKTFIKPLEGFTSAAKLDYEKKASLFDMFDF
Procedure, shortened: as §1

Y567A-P/T binary complex = Y567A-P/T binary complex (Escherichia phage RB69, UniProt Q38087, D222A/D327A/Y567A); test: Equilibrium fluorescence titration of dNTP opposite tC°; assay type: binding, bacteriophage RB69; conditions: 1mM dNTP added to Y567A-P/T binary complex
Chain of Y567A-P/T binary complex (Q38087 whole entry D222A/D327A/Y567A, one chain of several): as the sequence (Q38087 whole entry D222A/D327A) above, with Y567A counted along it
Procedure, shortened: (§2)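 Exonuclease-deficient (D222A/D327A) RB69pol, wild type or Y567A, was expressed in E. coli BL21(DE). Enzyme at 1 μM was mixed with 300 nM 3'-dideoxy (ddC) terminated 13/18mer P/T carrying tC° at template position n, in 66 mM Tris-HCl pH 7.4 with 10 mM MgSO4 at 23°C. Excitation was 364 nm and emission was scanned 380–700 nm. Spectra were corrected for enzyme and buffer fluorescence.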

[1] = molecular target: T1, wt RB69pol-P/T binary complex (Escherichia phage RB69, UniProt Q38087, D222A/D327A); test: Stopped-flow fluorescence of tC° quenching on dGTP binding; design: species or system bacteriophage RB69; conditions: full quenching within instrument dead-time (< 2 ms)
T1 sequence (Q38087 whole entry D222A/D327A, one chain of several): as the sequence (Q38087 whole entry D222A/D327A) above

[2] = molecular target: T1, wt RB69pol-P/T binary complex; test: Equilibrium fluorescence titration of dNTP opposite tC°; assay type: binding, bacteriophage RB69; conditions: 1mM dNTP added to wt RB69pol-P/T binary complex
Procedure, shortened: as §2

Y567A RB69pol mutant = Y567A RB69pol mutant (Escherichia phage RB69, UniProt Q38087, D222A/D327A/Y567A); test: Stopped-flow fluorescence of tC° quenching on dGTP binding; design: species or system bacteriophage RB69
Chain of Y567A RB69pol mutant (Q38087 whole entry D222A/D327A/Y567A): as the sequence (Q38087 whole entry D222A/D327A) above, with Y567A counted along it

Chain of RB69pol Y567A mutant (Q38087 whole entry D222A/D327A/Y567A): as the sequence (Q38087 whole entry D222A/D327A) above, with Y567A counted along it

| SMILES | fold increase of incorporation efficiency opposite tC° (RB69pol Y567A mutant; Y567A mutant relative to wt RB69pol) [fold] | Kpol/Kd,app (RB69pol Y567A mutant) [M⁻¹ s⁻¹] | kpol (RB69pol Y567A mutant) [s⁻¹] | kpol (RB69pol Y567A mutant; listed as dAMP) [s⁻¹] | Kpol/Kd,app (wt RB69pol) [M⁻¹ s⁻¹] | fold difference in kpol between dGMP and dAMP (wt RB69pol) [fold] | kpol (wt RB69pol) [s⁻¹] | kpol (wt RB69pol; listed as dAMP) [s⁻¹] | quenching of tC° fluorescence (Y567A-P/T binary complex) | rate of tC° fluorescence quenching [1] | quenching of tC° fluorescence [2] | rate of tC° fluorescence quenching (Y567A RB69pol mutant) [s⁻¹] |
| --- | --- | --- | --- | --- | --- | --- | --- | --- | --- | --- | --- | --- |
| Nc1ncnc2c1ncn2[C@H]1C[C@H](O)[C@@H](COP(=O)(O)OP(=O)(O)OP(=O)(O)O)O1 [dATP] | 200 | 700000 | 180 ± 10 | 180 | 3500 | 40 | 6 ± 0.2 | 6 | ~15% | – | – | – |
| Nc1nc2c(ncn2[C@H]2C[C@H](O)[C@@H](COP(=O)(O)OP(=O)(O)OP(=O)(O)O)O2)c(=O)[nH]1 [dGTP] | – | 4.3e+07 | 170 ± 10 | – | 1.8e+06 | – | 250 ± 7 | – | about 30% | greater than 500 s^−1 | about 30% | > 500 |
